In brackets after ≈: the same amount, converted by molar mass. Activity calls are given as the source filed them. The rule behind the calls is not given here.
Key:
[1] = tested on: Listeria monocytogenes; experiment: Antibacterial activity against Listeria monocytogenes at 100 ug/ml after 24 hrs by paper disc diffusion technique; format: functional; conditions: read-out: IZ
In short: (§1)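 Paper disc diffusion on Mueller Hinton agar, autoclaved at 120 °C for 30 min. Medium at 40–50 °C was seeded at 1 ml/100 ml with a 10^5 cfu/ml suspension matched to 0.9 McFarland. It was poured 3–4 mm deep, and discs with compound in DMSO were laid on it. Plates were pre-incubated 1 h at room temperature, then 37 °C for 24 h. The inhibition zone was measured.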

[2] = tested on: Salmonella typhimurium; experiment: Antibacterial activity against Salmonella Typhimurium after 24 hrs by agar streak dilution method; format: functional, Salmonella enterica subsp. enterica serovar Typhimurium; conditions: Salmonella enterica
In short: (§2)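 Agar streak dilution on Mueller Hinton agar. Compound stock in DMSO was added in graded amounts to molten sterile agar at 40–50 °C. This was poured 3–4 mm deep and left to solidify. Bacterial suspension of about 10^5 cfu/ml was applied to the serially diluted plates. Plates were incubated at 37 °C for 24 h to read the MIC. Strains were food-poisoning isolates from animal byproducts.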

[3] = tested on: Candida albicans; experiment: Antifungal activity against Candida albicans at 100 ug/ml after 48 hrs by paper disc diffusion technique; format: functional
In short: (§3)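 Paper disc diffusion on Sabouraud dextrose agar, autoclaved at 120 °C for 30 min. Medium at 40–50 °C was seeded at 1 ml/100 ml with a 10^5 cfu/ml fungal suspension matched to 0.9 McFarland. It was poured 3–4 mm deep, and compound discs in DMSO were applied. Plates were pre-incubated 1 h at room temperature, then 28 °C for 48 h. The inhibition zone was recorded.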

[4] = tested on: Pseudomonas aeruginosa; experiment: Antibacterial activity against Pseudomonas aeruginosa at 100 ug/ml after 24 hrs by paper disc diffusion technique; format: functional; conditions: read-out: IZ; in short: as §1
[5] = tested on: Aspergillus flavus; experiment: Antifungal activity against Aspergillus flavus at 100 ug/ml after 48 hrs by paper disc diffusion technique; format: functional; conditions: for zone of inhibition at 100 µg/mL: read-out: IZ; in short: as §3
[6] = tested on: Salmonella typhimurium; experiment: Antibacterial activity against Salmonella Typhimurium at 100 ug/ml after 24 hrs by paper disc diffusion technique; format: functional, Salmonella enterica subsp. enterica serovar Typhimurium; conditions: Salmonella enterica, read-out: IZ; in short: as §1
[7] = tested on: Staphylococcus aureus; experiment: Antibacterial activity against Staphylococcus aureus at 100 ug/ml after 24 hrs by paper disc diffusion technique; format: functional; conditions: read-out: IZ; in short: as §1
[8] = tested on: Bacillus cereus; experiment: Antibacterial activity against Bacillus cereus after 24 hrs by agar streak dilution method; format: functional; in short: as §2
[9] = tested on: Escherichia coli; experiment: Antibacterial activity against Escherichia coli O157 at 100 ug/ml after 24 hrs by paper disc diffusion technique; format: functional; conditions: O157, 24 h, read-out: IZ
[10] = tested on: Bacillus cereus; experiment: Antibacterial activity against Bacillus cereus at 100 ug/ml after 24 hrs by paper disc diffusion technique; format: functional; conditions: read-out: IZ; in short: as §1
[11] = tested on: Listeria monocytogenes; experiment: Antibacterial activity against Listeria monocytogenes after 24 hrs by agar streak dilution method; format: functional; in short: as §2
[12] = tested on: Pseudomonas aeruginosa; experiment: Antibacterial activity against Pseudomonas aeruginosa after 24 hrs by agar streak dilution method; format: functional; in short: as §2
[13] = tested on: Staphylococcus aureus; experiment: Antibacterial activity against Staphylococcus aureus after 24 hrs by agar streak dilution method; format: functional; in short: as §2
[14] = tested on: Escherichia coli; experiment: Antibacterial activity against Escherichia coli O157 after 24 hrs by agar streak dilution method; format: functional; conditions: O157, 24 h
[15] = tested on: Aspergillus flavus; experiment: Antifungal activity against Aspergillus flavus after 48 hrs by agar streak dilution method; format: functional
In short: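 Fungal MIC by agar streak dilution on Sabouraud dextrose agar. Compound stock in DMSO was added in graded amounts to molten sterile medium at 40–50 °C. This was poured 3–4 mm deep and left to solidify. Fungal suspension of about 10^5 cfu/ml was applied to the serially diluted plates. Plates were incubated at 37 °C for 48 h.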

Compound | zone of inhibition at 100 µg/mL [1] | MIC [2] | inhibition zone (IZ) [3] | zone of inhibition at 100 µg/mL [4] | zone of inhibition at 100 µg/mL [5] | zone of inhibition at 100 µg/mL [6] | zone of inhibition at 100 µg/mL [7] | MIC [8] | zone of inhibition at 100 µg/mL [9] | zone of inhibition at 100 µg/mL [10] | MIC [11] | MIC [12] | MIC [13] | MIC [14] | MIC [15] | inhibition zone (IZ) [5]
O=C(NN1C(=O)CCC1=O)c1ccc(-n2c(-c3ccccc3)nc3c(Br)cc(Br)cc3c2=O)cc1 | 12 mm | 1.7 µg/mL (≈ 2.85 µM) | inactive | 11 mm | 17 mm | 18 mm | 9 mm | > 50 µg/mL | 9 mm | 9 mm | 50 µg/mL (≈ 83.9 µM) | > 50 µg/mL | > 50 µg/mL | > 50 µg/mL | 3.5 µg/mL (≈ 5.87 µM) | –
COc1ccc(/C=N/NC(=O)c2ccc(-n3c(-c4ccccc4)nc4c(Br)cc(Br)cc4c3=O)cc2)cc1 | 12 mm | > 50 µg/mL | inactive | 11 mm | 11 mm | 10 mm | 11 mm | 35.5 µg/mL (≈ 56.1 µM) | 8 mm | 13 mm | 50 µg/mL (≈ 79.1 µM) | > 50 µg/mL | 50 µg/mL (≈ 79.1 µM) | > 50 µg/mL | 25 µg/mL (≈ 39.5 µM) | –
NNC(=O)c1ccc(-n2c(-c3ccccc3)nc3c(Br)cc(Br)cc3c2=O)cc1 | 11 mm | 50 µg/mL (≈ 97.2 µM) | inactive | 13 mm | 15 mm | 11 mm | 10 mm | 25 µg/mL (≈ 48.6 µM) | 10 mm | 12 mm | 50 µg/mL (≈ 97.2 µM) | 25 µg/mL (≈ 48.6 µM) | > 50 µg/mL | > 50 µg/mL | 18.5 µg/mL (≈ 36 µM) | –
Cc1ccc(/C=N/NC(=O)c2ccc(-n3c(-c4ccccc4)nc4c(Br)cc(Br)cc4c3=O)cc2)cc1 | 13 mm | 5 µg/mL (≈ 8.11 µM) | inactive | 15 mm | 12 mm | 15 mm | 12 mm | 35 µg/mL (≈ 56.8 µM) | 11 mm | 11 mm | 30 µg/mL (≈ 48.7 µM) | 2.5 µg/mL (≈ 4.06 µM) | 25 µg/mL (≈ 40.6 µM) | 40 µg/mL (≈ 64.9 µM) | 20 µg/mL (≈ 32.5 µM) | –
CCOC(=O)c1ccc(-n2c(-c3ccccc3)nc3c(Br)cc(Br)cc3c2=O)cc1 | 14 mm | 3.12 µg/mL (≈ 5.92 µM) | inactive | 12 mm | 10 mm | 16 mm | 17 mm | 50 µg/mL (≈ 94.7 µM) | 11 mm | 9 mm | 25 µg/mL (≈ 47.3 µM) | 50 µg/mL (≈ 94.7 µM) | 1.56 µg/mL (≈ 2.95 µM) | 50 µg/mL (≈ 94.7 µM) | 25 µg/mL (≈ 47.3 µM) | –
O=C1CC(=O)N(C(=O)c2ccc(-n3c(-c4ccccc4)nc4c(Br)cc(Br)cc4c3=O)cc2)N1 | 10 mm | 50 µg/mL (≈ 85.9 µM) | inactive | 11 mm | 18 mm | 12 mm | 9 mm | > 50 µg/mL | – | 10 mm | > 50 µg/mL | > 50 µg/mL | > 50 µg/mL | – | 1.9 µg/mL (≈ 3.26 µM) | –
O=C(N/N=C/c1ccccc1)c1ccc(-n2c(-c3ccccc3)nc3c(Br)cc(Br)cc3c2=O)cc1 | 13 mm | > 50 µg/mL | inactive | 12 mm | 10 mm | 10 mm | 12 mm | 30 µg/mL (≈ 49.8 µM) | 11 mm | 12 mm | 35 µg/mL (≈ 58.1 µM) | 50 µg/mL (≈ 83 µM) | 25 µg/mL (≈ 41.5 µM) | 45 µg/mL (≈ 74.7 µM) | 25 µg/mL (≈ 41.5 µM) | –
CC(=O)NNC(=O)c1ccc(-n2c(-c3ccccc3)nc3c(Br)cc(Br)cc3c2=O)cc1 | 14 mm | 30 µg/mL (≈ 53.9 µM) | inactive | 13 mm | 22 mm | 14 mm | 11 mm | > 50 µg/mL | 9 mm | 9 mm | 35 µg/mL (≈ 62.9 µM) | 25 µg/mL (≈ 44.9 µM) | 40 µg/mL (≈ 71.9 µM) | > 50 µg/mL | 1.2 µg/mL (≈ 2.16 µM) | –
O=C(NN1C(=O)CSC1c1ccccc1O)c1ccc(-n2c(-c3ccccc3)nc3c(Br)cc(Br)cc3c2=O)cc1 (configuration not stated) | 15 mm | 50 µg/mL (≈ 72.2 µM) | inactive | 12 mm | – | 12 mm | 11 mm | > 50 µg/mL | 13 mm | 9 mm | 15 µg/mL (≈ 21.7 µM) | 35 µg/mL (≈ 50.5 µM) | 45 µg/mL (≈ 65 µM) | 30 µg/mL (≈ 43.3 µM) | – | inactive
O=C(O)c1cn(C2CC2)c2cc(N3CCNCC3)c(F)cc2c1=O [CIPROFLOXACIN] | 17 mm | 0.39 µg/mL (≈ 1.18 µM) | – | 19 mm | – | 20 mm | 18 mm | 0.39 µg/mL (≈ 1.18 µM) | 18 mm | 20 mm | 1.56 µg/mL (≈ 4.71 µM) | 0.78 µg/mL (≈ 2.35 µM) | 1.56 µg/mL (≈ 4.71 µM) | – | – | –
O=C(NN1C(=O)CSC1c1ccccc1)c1ccc(-n2c(-c3ccccc3)nc3c(Br)cc(Br)cc3c2=O)cc1 (configuration not stated) | 13 mm | 4.1 µg/mL (≈ 6.06 µM) | inactive | 12 mm | – | 16 mm | 12 mm | 50 µg/mL (≈ 73.9 µM) | 10 mm | 9 mm | 32 µg/mL (≈ 47.3 µM) | 35 µg/mL (≈ 51.7 µM) | 25 µg/mL (≈ 37 µM) | > 50 µg/mL | – | inactive

— ChEMBL document CHEMBL1208666, “Novel 6,8-dibromo-4(3H)quinazolinone derivatives of anti-bacterial and anti-fungal activities” (2010)
